Laboratory results published in ChEMBL document CHEMBL1124875, “Brain targeting of anti-HIV nucleosides: synthesis and in vitro and in vivo studies of dihydropyridine derivatives of 3'-azido-2',3'-dideoxyuridine and 3'-azido-3'-deoxythymidine” (J Med Chem, 1990).

What was measured:
[1] = (§1) Half life of the compound; assay type: ADME
[2] = Relative brain exposure of the compound
[3] = serum
Mus musculus [4] = species on record: Mus musculus; experiment: In vitro degradation rate constant in Mouse serum; assay type: ADME
Procedure, shortened: (§2)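 Prodrug added from DMSO standard to an initial 50 or 10 µg/mL in one of four media at 37 °C with shaking: fresh human serum, fresh mouse serum, mouse brain homogenate (1:1 g/mL in physiological phosphate buffer), or phosphate buffer pH 7.4. Sampled 0–10 h. Dihydropyridine, quaternary salt and parent drug were measured by ion-pair HPLC at 260 nm. k is the terminal-phase ln(concentration)–time regression slope, with the associated half-life.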

[5] = In vitro degradation rate constant in phosphate buffer at pH 7.4; assay type: ADME; procedure, shortened: as §2
[6] = Half life in Mouse brain hom; assay type: ADME, organism-based; details: brain homogenate; procedure, shortened: as §2
[7] = Half life in Mouse serum; assay type: ADME, organism-based; procedure, shortened: as §2
[8] = Half life in phosphate buffer at pH 7.4; assay type: ADME; procedure, shortened: as §2
Mus musculus [9] = species on record: Mus musculus; experiment: In vitro degradation rate constant Mouse brain hom; assay type: ADME; procedure, shortened: as §2
Homo sapiens = species on record: Homo sapiens; experiment: In vitro degradation rate constant in Human serum; assay type: ADME; procedure, shortened: as §2
[10] = Half life in Human serum; assay type: ADME, organism-based; procedure, shortened: as §2
in vivo [11] = details: brain
in vivo [12] = details: serum
[13] = In vitro anti-HIV activity was determined in peripheral blood mononuclear cells.; assay type: functional, Homo sapiens
[14] = as §1; assay type: functional

| Structure (SMILES) | T1/2 [1] [h] | Rel brain exposure [2] | AUC [ng·h/mL] | AUC [3] [ng·h/mL] | Rate constant (Mus musculus [4]) [h⁻¹] | Rate constant [5] [h⁻¹] | half-life [6] [h] | half-life [7] [h] | half-life [8] [h] | Rate constant (Mus musculus [9]) [h⁻¹] | Rate constant (Homo sapiens) [h⁻¹] | half-life [10] [h] | AUC (in vivo [11]) [ng·h/mL] | AUC (in vivo [12]) [ng·h/mL] | EC50 [13] [nM] | EC50 ([13]; Homo sapiens) [nM] | half-life [1] [h] | T1/2 [14] [h] |
| --- | --- | --- | --- | --- | --- | --- | --- | --- | --- | --- | --- | --- | --- | --- | --- | --- | --- | --- |
| Cc1cn([C@H]2C[C@H](N=[N+]=[N-])[C@@H](COC(=O)c3ccc[n+](C)c3)O2)c(=O)[nH]c1=O.[I-] | – | – | – | – | 0.64 | 0.55 | 1.69 | 1.08 | 1.25 | 0.41 | 0.02 | 34.6 | 1290 | 600 | – | – | – | – |
| CN1C=CCC(C(=O)OC[C@H]2O[C@@H](n3ccc(=O)[nH]c3=O)C[C@@H]2N=[N+]=[N-])=C1 | – | – | – | – | 1.24 | 0.33 | 0.17 | 0.56 | 2.13 | 4.15 | 0.16 | 4.33 | – | 4430 | 1000 | – | – | – |
| C[n+]1cccc(C(=O)OC[C@H]2O[C@@H](n3ccc(=O)[nH]c3=O)C[C@@H]2N=[N+]=[N-])c1.[I-] | – | – | – | – | 1.36 | 0.8 | 0.65 | 0.51 | 0.87 | 1.07 | 0.14 | 4.95 | 3910 | 1210 | – | – | – | – |
| Cc1cn([C@H]2C[C@H](N=[N+]=[N-])[C@@H](COC(=O)C3=CN(C)C=CC3)O2)c(=O)[nH]c1=O | – | – | – | – | 0.49 | 0.21 | 0.18 | 1.4 | 3.23 | 3.89 | 0.09 | 7.7 | – | 1270 | – | 1.6 | – | – |

Continued, in another order:

| T1/2 [1] [h] | Rel brain exposure [2] | AUC [ng·h/mL] | AUC [3] [ng·h/mL] | Rate constant (Mus musculus [4]) [h⁻¹] | Rate constant [5] [h⁻¹] | half-life [6] [h] | half-life [7] [h] | half-life [8] [h] | Rate constant (Mus musculus [9]) [h⁻¹] | Rate constant (Homo sapiens) [h⁻¹] | half-life [10] [h] | AUC (in vivo [11]) [ng·h/mL] | AUC (in vivo [12]) [ng·h/mL] | EC50 [13] [nM] | EC50 ([13]; Homo sapiens) [nM] | half-life [1] [h] | Structure (SMILES) | T1/2 [14] [h] |
| --- | --- | --- | --- | --- | --- | --- | --- | --- | --- | --- | --- | --- | --- | --- | --- | --- | --- | --- |
| 4.34 | 5.47 | 11430 | 25790 | – | – | – | – | – | – | – | – | – | – | – | – | – | [N-]=[N+]=N[C@H]1C[C@H](n2ccc(=O)[nH]c2=O)O[C@@H]1CO (stereo in doubt; form 1) [NAVURIDINE] | – |
| 0.84 | – | 2090 | – | – | – | – | – | – | – | – | – | – | 25800 | – | 200 | – | [N-]=[N+]=N[C@H]1C[C@H](n2ccc(=O)[nH]c2=O)O[C@@H]1CO (stereo in doubt; form 2) [NAVURIDINE] | – |
| – | – | – | 25380 | – | – | – | – | – | – | – | – | – | 26600 | – | 2 | 0.54 | Cc1cn([C@H]2C[C@H](N=[N+]=[N-])[C@@H](CO)O2)c(=O)[nH]c1=O [ZIDOVUDINE] | 15.8 |
